Results taken from PMC3495823 (Cell Cycle, 2012).

Assays:
[1] = Octanol-PBS partition coefficient; assay type: physicochemical; conditions: n-octanol/PBS, pH 7.4
Summary of the method: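 Shake-flask method: 1 mg compound was dissolved in 1 mL octanol-saturated PBS pH 7.4 and shaken with 1 mL PBS-saturated octanol for 24 h at 37°C. Phases were separated by centrifugation (10,000 rpm, 10 min) and each was analysed by LC-MS/MS. LogD7.4 was calculated from the ratio of peak AUCs, each normalized to its injection volume.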

[2] = Tissue distribution by LC-MS/MS after intraperitoneal injection; assay type: in vivo, mouse; conditions: 20 mg/kg i.p.
Summary of the method: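 Mice received 20 mg/kg in peanut oil i.p. or by oral gavage; tissues and cardiac blood were taken 1, 4 and 24 h later, with brain cortex and cerebellum at 4 h. Weighed tissues (or 30 µL serum in water) were extracted three times with dichloromethane and analysed by ESI-positive LC-MS/MS. Levels came from peak AUC against calibration curves, with internal-standard normalization for quantification; three samples per point.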

[3] = normal mice, 4 hours after injection

SMILES: CC(C)[C@H](CO)Nc1nc(Nc2ccc(C(=O)O)c(Cl)c2)c2ncn(C(C)C)c2n1 [PVB, purvalanol B]
- logD [1]: 0.15 ± 0.002
- detection in kidney, spleen, pancreas, prostate lung and serum [2]: detected
- overall tissue and serum levels compared with VMY [2]: lower than VMY
- concentration in cerebellar tissue [2, 3]: not detected
- concentration in cortical tissue [2, 3]: not detected
